An excerpt weighted towards active compounds, which were near 3.2% of everything screened.
MEKK2mut PB1 HTS: signal of MEK5 binding to mutant human MEKK2 PB1 domain | bead flow cytometry, Alexa488-MEK5 binding to MEKK2 mutant | percent response, % at 10 µM | 0.35% of 290,000 active | AID 1530; in the data active means percent response above about 24%, passing the limit was not always enough
MEKK2wt PB1 HTS: raises or lowers MEK5 binding to wildtype human MEKK2 PB1 domain | bead flow cytometry, Alexa488-MEK5 binding to MEKK2 WT; actives lie on both sides | Q9Y2U5 | binding response (% of control), % at 10 µM | AID 1531 | 1.1% of 290,000 active; in the data active means binding response below about 67% or above about 130%; inconclusive means no clear call, values can overlap the other calls; inactive means in between
MEKK3 PB1 HTS: MEKK3-MEK5 PB1 interaction, increase or decrease; Q99759; bead-based flow cytometry, Alexa488-MEK5 binding to MEKK3; actives lie on both sides; 0 = blocked by unlabeled MEK5, 100 = vehicle; binding response (% of control), % at 10 µM; 1.4% of 290,000 active; AID 1529;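 active means binding response more than 3 SD above or below the average of its plate-row segment, actives on both sides; inconclusive means wells at one plate position flagged as instrument error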;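 further: Alexa488 bead fluorescence after subtracting the streptavidin-only scavenger bead signal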
Apaf1 inhib: inhibitors of human Apaf-1 apoptosome | AID 489030 | 0.71% of 330,000 active | inhibition, % at 20 µM | reconstituted apoptosome caspase-3 activity, DEVD-Rh110 fluorescence | O14727; active means inhibition of at least 40% at 20 µM;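 further: plate controls were DMSO wells for no effect and DEVD-CHO caspase inhibitor wells for full effect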
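Material: biochemical Apaf-1 apoptosome reconstitution. Medium: Hepes buffer, pH 7.5. Also added: cytochrome c activation, bis-DEVD rhodamine 110 substrate. Timing: 30 min compound preincubation, 50 min activation, room temperature. Measured by: rhodamine 110 fluorescence at Ex 480/Em 540 nm.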
UBC13 inh: inhibitors of human UBC13 polyubiquitin chain formation | TR-FRET | inhibition, % at 20 µM | 0.47% of 330,000 active | AID 485273; in the data active means inhibition above about 45%, passing the limit was not always enough; inconclusive means no clear call, values can overlap the other calls
Pemphigus Ab inh: blocks pemphigus antibody binding to human desmoglein-3; binding (percent of control), % at 10 µM; AID 588358; DSG3-coupled beads, scFv-anti-DSG3-GFP binding, flow cytometry; active compounds read low; 0.48% of 310,000 active;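 active means binding more than 3 SD below its plate's average and above zero; inconclusive means below that plate limit but binding exactly zero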;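 further: hits lower antibody fragment binding to DSG3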
Target sequence (P32926 whole entry, looked up, the tested form may be a part): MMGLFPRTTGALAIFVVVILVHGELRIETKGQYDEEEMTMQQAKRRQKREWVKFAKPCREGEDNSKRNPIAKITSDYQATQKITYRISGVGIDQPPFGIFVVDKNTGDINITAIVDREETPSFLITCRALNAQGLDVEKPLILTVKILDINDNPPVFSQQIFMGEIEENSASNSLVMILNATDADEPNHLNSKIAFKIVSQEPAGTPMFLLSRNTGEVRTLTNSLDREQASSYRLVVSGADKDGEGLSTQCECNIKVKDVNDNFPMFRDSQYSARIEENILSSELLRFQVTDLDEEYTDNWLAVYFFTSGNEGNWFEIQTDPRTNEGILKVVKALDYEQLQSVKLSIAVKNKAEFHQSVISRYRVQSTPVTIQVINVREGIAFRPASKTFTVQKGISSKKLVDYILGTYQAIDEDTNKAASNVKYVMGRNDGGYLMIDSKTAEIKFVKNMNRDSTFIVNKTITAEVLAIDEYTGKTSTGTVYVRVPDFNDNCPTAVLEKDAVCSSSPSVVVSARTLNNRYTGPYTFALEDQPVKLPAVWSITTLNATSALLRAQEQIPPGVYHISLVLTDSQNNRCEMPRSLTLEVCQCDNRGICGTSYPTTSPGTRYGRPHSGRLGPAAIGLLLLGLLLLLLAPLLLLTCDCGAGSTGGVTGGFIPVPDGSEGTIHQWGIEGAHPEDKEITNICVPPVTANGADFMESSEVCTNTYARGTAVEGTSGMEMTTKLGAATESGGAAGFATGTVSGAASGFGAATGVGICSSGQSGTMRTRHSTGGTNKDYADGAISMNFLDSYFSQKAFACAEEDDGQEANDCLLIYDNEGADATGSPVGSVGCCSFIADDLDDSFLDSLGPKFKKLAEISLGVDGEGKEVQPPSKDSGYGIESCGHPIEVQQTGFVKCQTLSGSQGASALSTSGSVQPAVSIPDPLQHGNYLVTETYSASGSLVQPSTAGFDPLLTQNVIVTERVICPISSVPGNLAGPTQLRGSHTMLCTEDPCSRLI
MEKK2wt confirm: raises or lowers MEK5 binding to wildtype human MEKK2, retest | shares compounds with MEKK3 PB1 HTS | bead flow cytometry, Alexa488-MEK5 binding to MEKK2 WT; actives lie on both sides | binding response (% of control), % at 10 µM | 2.4% of 5,900 active | AID 1892; in the data active means binding response below about 16% or above about 210%; inactive means in between
MEKK2mut-MEK5: signal of MEK5 binding to mutant human MEKK2, retest; AID 1893; bead flow cytometry, Alexa488-MEK5 binding to MEKK2 mutant; percent response, % at 10 µM; 2% of 5,900 active; shares compounds with MEKK3 PB1 HTS; in the data active means percent response mostly above about 71%, no sharp cut-off; inactive means mostly below about 38%;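 further: higher means compound restores mutant binding toward wildtype level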
MEKK3-MEK5 inh: confirmation of inhibitors of MEK5 binding to human MEKK3; bead flow cytometry, Alexa488-MEK5 binding to MEKK3; active compounds read low; AID 1894; binding response (% of control), % at 10 µM; shares compounds with MEKK3 PB1 HTS; 1.8% of 5,900 active;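 active means binding response below 72% of control, or above a set upper limit, though filed actives all read lower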;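 further: 100% = DMSO only wells and 0% = binding blocked by excess unlabeled MEK5; lower values mean stronger disruption of MEK5 binding to MEKK3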
* = called active by the depositor; ? = inconclusive; / = no result shown; [ ] = dose if it differs, or a comment.

SMILES	MEKK2mut PB1 HTS	MEKK2wt PB1 HTS	MEKK3 PB1 HTS	Apaf1 inhib	UBC13 inh	Pemphigus Ab inh	MEKK2wt confirm	MEKK2mut-MEK5	MEKK3-MEK5 inh
C[C@H]1CN([C@@H](C)CO)S(=O)(=O)c2ccc(-c3cncnc3)cc2O[C@H]1CN(C)C(=O)NC1CCCC1	/	/	/	/	/	100.6	/	/	/
O=C1C(Br)=C(c2ccccc2)C(c2ccccc2)=C1c1ccccc1	/	/	/	/	/	89.6	/	/	/
Cc1[nH]c2ccccc2c1CN1CCC(Cc2ccccc2)CC1	30.0	145.0*	103.0	-5.6	6.6	90.2	138.0	28.0	107.0
CCc1ccc(CNCc2ccc(OCC(O)CN(C)Cc3ccccc3)cc2)nc1 (stereo unspecified)	59.0*	170.0*	105.0	-14.1	15.1	102.0	148.0	28.0	109.0
CC[n+]1c(/C=C2\Sc3ccccc3N2C)ccc2cccc(C)c21	76.0*	/	47.0*[inhibitor]	/	/	117.0	41.0	-21.0	83.0
CCOc1ccccc1N1CCN(C(=O)c2c(Cl)cnn2C)CC1	8.0	107.0	103.0	-4.0	-11.2	/	/	/	/
O=C(NCC1CCCO1)c1ccc2c(=O)n(CC3CCCO3)c(=S)[nH]c2c1 (stereo unspecified)	-18.0	3.0*[inhibitor]	2.0*[inhibitor]	5.7	4.7	/	97.0	-4.0	101.0
CCCn1nc(C(=O)OCC(=O)c2ccc3c(c2)NC(=O)CO3)c2ccccc2c1=O	7.0	97.0	132.0*	18.5	7.8	96.2	112.0	8.0	106.0
COc1cccc(N2CC(C(=O)Nc3nnc(SCC(=O)c4ccccc4)s3)CC2=O)c1 (stereo unspecified)	6.0	110.0	98.0	-1.7	-2.3	105.2	/	/	/
O=C(Cn1nnc(-c2cccs2)n1)NCc1ccccc1	2.0	97.0	102.0	-3.8	7.6	91.2	/	/	/
N#CC1(NC(=O)COc2cccnc2[N+](=O)[O-])CCCCC1	/	/	/	-8.1	6.5	108.2	/	/	/
CCC1(c2ccccc2)NC(=S)N(c2cccc(C)c2C)N1 (stereo unspecified)	1.0	105.0	129.0*	-6.2	4.2	99.8	101.0	-10.0	99.0
CCC12CC3CC(C1)CC(C(=O)NNC(N)=O)(C3)C2	18.0	122.0	128.0*	-16.8	4.2	112.9	95.0	-5.0	97.0
O=C1/C(=C/c2ccncc2)SC(=S)N1N1CCOCC1	-12.0	37.0*[inhibitor]	42.0*[inhibitor]	-5.1	-2.2	116.2	99.0	-4.0	103.0
O=C(NC1CCCCC1)N(CCN1CCOCC1)Cc1cc2cc3c(cc2[nH]c1=O)OCCO3	-6.0	91.0	91.0	-4.5	4.9	103.0	/	/	/
Cc1cc(NC(=O)CCCN2C(=O)c3cccnc3C2=O)no1	/	/	/	-8.1	1.9	97.2	/	/	/
COc1ccc(-n2cccc2/C=C2/NC(=O)N(c3cccc(Cl)c3)C2=O)cc1	0.0	105.0	130.0*	5.0	-0.7	/	102.0	5.0	101.0
O=C(O)c1ccccc1/C=N/N1CCN(C2c3ccccc3-c3ccccc32)CC1	-36.0	68.0	71.0*[inhibitor]	9.9	-1.2	101.3	108.0	0.0	105.0
CCOc1cc(N2CCOCC2)c(OCC)cc1NC(=O)CN1CCCC1	1.0	108.0	132.0*	1.5	0.0	/	101.0	-1.0	99.0
Fc1ccc(CNC(=S)NCc2ccc(F)cc2)cc1	6.0	104.0	103.0	-1.3	4.0	112.1	/	/	/
COc1cccc(CCNC(=O)C2CCCN(c3ncnc4c3nc3n4CCCCC3)C2)c1OC (stereo unspecified)	-1.0	102.0	100.0	3.0	7.7	100.9	/	/	/
CCOC(=O)CSc1ncnc2c1sc1nc(N3CCOCC3)c3c(c12)CCCC3	-12.0	93.0	82.0*[inhibitor]	16.8	10.4	101.6	98.0	-1.0	104.0
Cc1ccc(S(=O)(=O)NCCCNS(=O)(=O)c2ccccc2Br)cc1	/	/	/	12.6	/	93.4	/	/	/
CCn1ccc(C(=O)Nc2ccc3c(c2)CCC3)n1	7.0	108.0	106.0	22.3	-7.9	110.5	/	/	/
OCCNCc1ccc(OCc2ccc(Cl)cc2Cl)cc1	27.0	138.0*	101.0	6.3	20.0	105.0	124.0	6.0	98.0
SMILES	MEKK2mut PB1 HTS	MEKK2wt PB1 HTS	MEKK3 PB1 HTS	Apaf1 inhib	UBC13 inh	Pemphigus Ab inh	MEKK2wt confirm	MEKK2mut-MEK5	MEKK3-MEK5 inh
CCN(CC)S(=O)(=O)c1ccc(NC(=O)c2cccc3c2C(=O)N(CCOC)C3)cc1	0.0	108.0	132.0*	16.5	8.3	93.3	102.0	-5.0	101.0
COc1ccccc1-c1cc(C(=O)NC2CCN(C)CC2)c2ccc(Cl)c(C)c2n1	28.0*	155.0*	105.0	37.6	42.1	106.1	132.0	25.0	108.0
O=C(C1=C[C@H](c2ccc(C(F)(F)F)cc2)C[C@H](OCCCCO)O1)N1CCOCC1	-3.0	100.0	82.0*[inhibitor]	-2.3	0.8	108.0	99.0	-3.0	98.0
NS(=O)(=O)c1ccc(S(=O)(=O)N2CCCC(c3ccccc3)C2)cc1 (stereo unspecified)	/	/	/	/	/	111.6	/	/	/
CCOC(=O)C(NC(=O)Nc1ccc(F)cc1F)(Oc1ccc(F)cc1)C(F)(F)F (stereo unspecified)	3.0	104.0	128.0*	9.7	-0.8	97.4	105.0	8.0	106.0
CC(C)(C)OC(=O)N1CCCN(C(=O)Nc2cccc(Cl)c2)CC1	-1.0	101.0	100.0	1.0	4.5	109.5	/	/	/
Cc1cnc(C(=O)OCC(=O)Nc2ccc(Br)c(C)c2)cn1	/	/	/	1.5	-7.6	114.1	/	/	/
CCN(CC(=O)N1CCOCC1)S(=O)(=O)c1ccc2ccccc2c1	1.0	105.0	108.0	-2.9	-8.1	110.6	/	/	/
COc1ccc(C=NNc2nc3ccccc3s2)cc1	/	/	/	/	/	109.6	/	/	/
COC(=O)CC1C(=O)NCCN1C(=O)c1cc(OC)c(OC)cc1OC (stereo unspecified)	0.0	100.0	100.0	6.9	-3.8	105.0	/	/	/
CCn1c(=O)cc(SCC(=O)N(C)Cc2ccccc2)c2ccccc21	3.0	109.0	110.0	19.8	6.7	103.9	/	/	/
CC(C)(C)C(=O)Nc1ccc(C(=O)COC(=O)C2=COCCO2)cc1	/	/	/	1.5	-1.6	106.8	/	/	/
COc1cc(Cl)c(C)cc1NC(=O)c1cc(S(=O)(=O)N(C)C)ccc1N1CCCC1	1.0	104.0	148.0*	17.6	1.9	96.2	102.0	-2.0	103.0
COc1ccc(-n2c(=O)c3ccccc3n(CC(=O)NC3CCCCC3)c2=O)cc1	4.0	121.0	124.0*	-1.9	0.7	/	104.0	2.0	102.0
CCCCCOc1ccc(Br)cc1CSC(=N)N	2.0	121.0	109.0	/	/	105.9	/	/	/
CCn1c(SCC(=O)NNC(=O)c2ccccc2)nnc1-c1ccco1	-13.0	68.0	73.0*[inhibitor]	0.0	4.1	99.1	99.0	-6.0	99.0
O=C(C[n+]1cc(-c2ccc(Cl)cc2)n2c1CCC2)Nc1nc(-c2ccccc2)cs1	28.0	146.0*	99.0	28.7	7.5	116.7	163.0	37.0	94.0
